Measurements from different studies.
MAP2K6: Dual specificity mitogen-activated protein kinase kinase 6 (MAP2K6, Homo sapiens, UniProt P52564)

Structure (SMILES)	target	test	conditions	measurement	result
N#CC1(c2ccccn2)CCN(Cc2cc(C(=O)O)c(=O)n3ccccc23)CC1	MAP2K6	cell-free assay, competition with immobilised ligand	1 µM	remaining binding	99%
COc1ncccc1-c1cnn2ccc(N3CCN(C(=O)OC(C)C)CC3)nc12	MAP2K6	binding, competition with immobilised ligand	1 µM	remaining binding	56%
O=c1[nH]c2ccccc2n1C1CCN(Cc2ccc(-c3[nH]c4cc5ncnc5cc4nc3-c3ccccc3)cc2)CC1	MAP2K6	cell-free assay	0.5 µM	remaining signal	101%
Nc1ncc(-c2nc(N3CCOCC3)nc(N3CCOCC3)n2)c(C(F)F)n1	MAP2K6	binding, competition with immobilised ligand	10 µM	remaining binding	92%
Cn1cc(-c2cccc(N3CCc4c(sc5c4CC(C)(C)C5)C3=O)c2CO)cc(Nc2ccncn2)c1=O	Dual specificity mitogen-activated protein kinase kinase 6 (MAP2K6, Homo sapiens, UniProt P52564, S207E/T211E)	enzyme activity, inhibitor	1 µM	inhibition	-4%
Cc1nn(C)cc1-c1nc2c(N3CCN(Cc4ccc(Cl)cc4)CC3)c(Cl)cnc2[nH]1	MAP2K6	binding, competition with immobilised ligand	1 µM	remaining binding	73%
Cn1cc(-c2cc(F)cc(N3CCn4c(cc5c4CCCC5)C3=O)c2CO)cc(Nc2ccc(N3CCN(C4COC4)CC3)cn2)c1=O	MAP2K6	enzyme activity, inhibitor	0.1 µM	inhibition	4%
CC(C)(C)c1cc(C=C(C#N)C#N)cc(Br)c1O	MAP2K6	enzyme activity, inhibitor	0.5 µM	remaining activity	107%
Cn1cncc1[C@](O)(COc1ccc(C#N)cc1-c1ccc(OC(F)(F)F)cc1)c1ccc(C#N)cc1	MAP2K6	cell-free assay, competition with immobilised ligand	1 µM	remaining binding	76%
